Assay results published in ChEMBL document CHEMBL1152819, “Evaluation of hexadecyloxypropyl-9-R-[2-(Phosphonomethoxy)propyl]- adenine, CMX157, as a potential treatment for human immunodeficiency virus type 1 and hepatitis B virus infections” (Antimicrob Agents Chemother, 2007).

Key:
[1] = Cytotoxicity against human HepG2 cells by MTS assay; type: cell-based; conditions: human, HepG2 cells
Procedure, shortened: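 Exponentially growing HepG2 cells (parent hepatoma line); cytostatic effect measured by MTS method.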

[2] = Selectivity index, ratio of CC50 for human HepG2 cells to EC50 for HBV
[3] = test system: Human immunodeficiency virus 1; assay: Antiviral activity against HIV1 clade B HT/92/599 isolate in human PBMC assessed as reduction in reverse transcriptase; type: functional, organism-based; conditions: Human immunodeficiency virus 1, clade B
Procedure, shortened: (§1)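 Fresh human PBMCs, seronegative for HIV and HBV, infected with HIV-1 clade B HT/92/599. Antiviral read-out by reverse transcriptase reduction; cytotoxicity by XTT staining. EC50, CC50 and CC50/EC50 taken from data plots, given as mean ± standard deviation of triplicate determinations.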

[4] = test system: Rattus norvegicus; assay: AUC (0 to infinity) in Sprague-Dawley rat assessed as tenofovir level at 30 mg/kg, po administered daily for 7 days measured on day 1; type: ADME, organism-based, Plasma; design: time infinity, dose 30 mg/kg, route oral; conditions: in vivo, 168 h
Procedure, shortened: (§2)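 Sprague-Dawley rats (3/sex/group), about 8 to 12 weeks old and not fasted, got vehicle or 10, 30 or 100 mg/kg/day orally once daily for 7 days. Blood was drawn at 0.5, 1, 2, 4, 12 and 24 h after dosing on days 1 and 7 (1 rat/sex/time point). Plasma was deproteinized, then HPLC-MS/MS (LOQ 1 ng/ml, values below set to zero). Noncompartmental analysis, AUC by linear-log trapezoidal rule.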

[5] = Selectivity index, ratio of CC50 for human MT2 cells to EC50 for HIV1 LAI; type: toxicity, cell-based; conditions: read-out: Ratio CC50/EC50
[6] = test system: Rattus norvegicus; assay: Elimination half life in Sprague-Dawley rat assessed as tenofovir level at 30 mg/kg, po administered daily for 7 days measured on day 1; type: ADME, organism-based; design: dose 30 mg/kg, route oral; conditions: in vivo, 168 h
Procedure, shortened: (§3)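 Oral once daily for 7 days, vehicle or 10, 30 or 100 mg/kg/day, Sprague-Dawley rats 8-12 weeks old, not fasted. Plasma sampled 0.5, 1, 2, 4, 12, 24 h after dosing on days 1 and 7 (1 rat/sex/time point). CMX157 and tenofovir measured by HPLC-MS/MS, LOQ 1 ng/ml (values below set to zero). Noncompartmental analysis; Cmax/Tmax by direct observation, AUC by linear-log trapezoidal rule.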

[7] = Cytotoxicity against human PBMC by XTT assay; type: cell-based; procedure, shortened: as §1
[8] = test system: Rattus norvegicus; assay: AUC (0 to infinity) in Sprague-Dawley rat assessed as tenofovir level at 100 mg/kg, po administered daily for 7 days measured on day 7; type: ADME, organism-based, Plasma; design: time infinity, dose 100 mg/kg, route oral; conditions: in vivo, 168 h; procedure, shortened: as §3
[9] = Selectivity index, ratio of CC50 for human PBMC to EC50 for HIV1 clade B HT/92/599 isolate; procedure, shortened: as §1
[10] = test system: Rattus norvegicus; assay: AUC (0 to infinity) in Sprague-Dawley rat assessed as tenofovir level at 10 mg/kg, po administered daily for 7 days measured on day 1; type: ADME, organism-based, Plasma; design: time infinity, dose 10 mg/kg, route oral; conditions: in vivo, 168 h; procedure, shortened: as §3
[11] = test system: Human immunodeficiency virus 1; assay: Antiviral activity against HIV1 LAI in human MT2 cells assessed as inhibition of p24 antigen production by ELISA; type: functional, organism-based; conditions: Human immunodeficiency virus 1, LAI
Procedure, shortened: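 MT-2 cells in RPMI 1640 with 10% FBS and 10 mM HEPES, infected with HIV-1 LAI at MOI 0.001 TCID50/cell. Incubated with threefold serial dilutions, three wells per dilution. EC50 taken as the concentration inhibiting p24 antigen production by 50%.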

[12] = Cytotoxicity against human HepG2(2.2.15) cells after 24 hrs by neutral red uptake assay; type: cell-based; conditions: human, HepG2 2.2.15 cells
Procedure, shortened: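 Confluent 2.2.15 cells given nine daily treatments. Neutral red uptake read by absorbance of internalized dye 24 h after the last treatment, three cultures per concentration.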

[13] = Cytotoxicity against human MT2 cells; type: cell-based
Procedure, shortened: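 MT-2 cells in RPMI 1640 with 10% FBS and 10 mM HEPES, exposed to threefold serial drug dilutions. CC50 calculated from cell counts and viability.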

[14] = test system: Rattus norvegicus; assay: Tmax in Sprague-Dawley rat assessed as tenofovir level at 10 mg/kg, po administered daily for 7 days measured on day 1; type: ADME, organism-based; design: dose 10 mg/kg, route oral; conditions: in vivo, 168 h; procedure, shortened: as §3
[15] = test system: Hepatitis B virus; assay: Antiviral activity against HBV in human HepG2(2.2.15) cells assessed as viral DNA levels treated for 9 days measured after 24 hrs; type: functional, organism-based
Procedure, shortened: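 Confluent 2.2.15 cells in RPMI 1640 with 2% FBS, given nine consecutive daily doses with daily medium change (six cultures per concentration on two replicate plates). HBV DNA quantified by blot hybridization 24 h after the last treatment.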

[16] = test system: Rattus norvegicus; assay: Tmax in Sprague-Dawley rat assessed as tenofovir level at 10 mg/kg, po administered daily for 7 days measured on day 7; type: ADME, organism-based; design: dose 10 mg/kg, route oral; conditions: in vivo, 168 h; procedure, shortened: as §3
[17] = test system: Rattus norvegicus; assay: Elimination half life in Sprague-Dawley rat assessed as tenofovir level at 100 mg/kg, po administered daily for 7 days measured on day 7; type: ADME, organism-based; design: dose 100 mg/kg, route oral; conditions: in vivo, 168 h; procedure, shortened: as §3
[18] = test system: Hepatitis B virus; assay: Antiviral activity against HBV in human HepAD38 cells assessed as intracellular viral DNA levels treated for 3 days measured on day 6 […] by RT-PCR; type: functional, organism-based
Procedure, shortened: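 HepAD38 cells seeded at 5 x 10^5/well, grown 2-3 days with 0.3 µg/ml tetracycline, then induced by PBS wash and tetracycline/G418-free medium with or without compound at 37°C, 5% CO2. Medium changed after 3 days. Intracellular HBV DNA measured on day 6 postinduction by TaqMan real-time PCR against a plasmid standard curve, given as % of mock.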

[19] = test system: Rattus norvegicus; assay: Elimination half life in Sprague-Dawley rat assessed as tenofovir level at 100 mg/kg, po administered daily for 7 days measured on day 1; type: ADME, organism-based; design: dose 100 mg/kg, route oral; conditions: in vivo, 168 h; procedure, shortened: as §3
[20] = Selectivity index, ratio of CC50 for human HepG2(2.2.15) cells to EC50 for HBV
[21] = test system: Rattus norvegicus; assay: Tmax in Sprague-Dawley rat assessed as tenofovir level at 30 mg/kg, po administered daily for 7 days measured on day 7; type: ADME, organism-based; design: dose 30 mg/kg, route oral; conditions: in vivo, 168 h; procedure, shortened: as §3
[22] = test system: Rattus norvegicus; assay: Tmax in Sprague-Dawley rat assessed as tenofovir level at 100 mg/kg, po administered daily for 7 days measured on day 7; type: ADME, organism-based; design: dose 100 mg/kg, route oral; conditions: in vivo, 168 h; procedure, shortened: as §3
[23] = test system: Rattus norvegicus; assay: AUC (0 to infinity) in Sprague-Dawley rat assessed as tenofovir level at 30 mg/kg, po administered daily for 7 days measured on day 7; type: ADME, organism-based, Plasma; design: time infinity, dose 30 mg/kg, route oral; conditions: in vivo, 168 h; procedure, shortened: as §3
[24] = test system: Rattus norvegicus; assay: Elimination half life in Sprague-Dawley rat assessed as tenofovir level at 10 mg/kg, po administered daily for 7 days measured on day 7; type: ADME, organism-based; design: dose 10 mg/kg, route oral; conditions: in vivo, 168 h; procedure, shortened: as §3
[25] = test system: Rattus norvegicus; assay: Elimination half life in Sprague-Dawley rat assessed as tenofovir level at 10 mg/kg, po administered daily for 7 days measured on day 1; type: ADME, organism-based; design: dose 10 mg/kg, route oral; conditions: in vivo, 168 h; procedure, shortened: as §2
[26] = test system: Rattus norvegicus; assay: AUC (0 to infinity) in Sprague-Dawley rat assessed as tenofovir level at 10 mg/kg, po administered daily for 7 days measured on day 7; type: ADME, organism-based, Plasma; design: time infinity, dose 10 mg/kg, route oral; conditions: in vivo, 168 h; procedure, shortened: as §3
[27] = test system: Rattus norvegicus; assay: AUC (0 to infinity) in Sprague-Dawley rat assessed as tenofovir level at 100 mg/kg, po administered daily for 7 days measured on day 1; type: ADME, organism-based, Plasma; design: time infinity, dose 100 mg/kg, route oral; conditions: in vivo, 168 h; procedure, shortened: as §3
[28] = test system: Rattus norvegicus; assay: Tmax in Sprague-Dawley rat assessed as tenofovir level at 100 mg/kg, po administered daily for 7 days measured on day 1; type: ADME, organism-based; design: dose 100 mg/kg, route oral; conditions: in vivo, 168 h; procedure, shortened: as §3
[29] = test system: Rattus norvegicus; assay: Tmax in Sprague-Dawley rat assessed as tenofovir level at 30 mg/kg, po administered daily for 7 days measured on day 1; type: ADME, organism-based; design: dose 30 mg/kg, route oral; conditions: in vivo, 168 h; procedure, shortened: as §3
[30] = test system: Rattus norvegicus; assay: Elimination half life in Sprague-Dawley rat assessed as tenofovir level at 30 mg/kg, po administered daily for 7 days measured on day 7; type: ADME, organism-based; design: dose 30 mg/kg, route oral; conditions: in vivo, 168 h; procedure, shortened: as §3

In the case of `C[C@H](Cn1cnc2c(N)ncnc21)OCP(=O)(O)O` [TENOFOVIR ANHYDROUS], the CC50 [1] is reported as > 100 µM, the “Ratio CC50/EC50” value [2] is reported as >133 and the EC50 [3] is reported as 3.2 µM. For the same molecule, the AUC [4] was 1808.1 ng·h/mL, the selectivity ratio [5] was > 154 and the “beta t1/2” value [6] was 10.1 h. For the same molecule, the CC50 [7] was 1270 µM, the AUC [8] was 7373.4 ng·h/mL and the “Ratio CC50/EC50” value [9] was 396. For the same molecule, the AUC [10] was 775.2 ng·h/mL, the EC50 [11] was 0.65 µM and the CC50 at 24 h [12] was > 300 µM. The CC50 [13] was > 100 µM, the Tmax [14] was 2 h and the EC50 [15] was 7.2 µM. For the same molecule, the Tmax [16] was 2.4 h, the “beta t1/2” value [17] was 9 h and the EC50 [18] was 2.25 µM. For the same molecule, the “beta t1/2” value [19] was 7.2 h, the “Ratio CC50/EC50” value [20] was >41.7 and the Tmax [21] was 4 h. For the same molecule, the Tmax [22] was 12 h, the AUC [23] was 2790.5 ng·h/mL and the “beta t1/2” value [24] was 9.2 h. For the same molecule, the “beta t1/2” value [25] was 10.9 h, the AUC [26] was 1226.9 ng·h/mL and the AUC [27] was 3639.5 ng·h/mL. For the same molecule, the Tmax [28] was 12 h, the Tmax [29] was 4 h and the “beta t1/2” value [30] was 7.6 h.
